# Reference: ChEMBL document CHEMBL4020840, “Synthesis and Biological Evaluation of Selenium-Containing 4-Anilinoquinazoline Derivatives as Novel Antimitotic Agents” (J Med Chem, 2018)
# What was measured:
# A549 [1] = assay: Induction of apoptosis in human A549 cells assessed as early apoptotic cells at 2 nM after 24 hrs by Annexin V-FITC/propidium iodide staining based flow cytometry (reference value: 0.98%); format: functional
# HepG2 = assay: Growth inhibition of human HepG2 cells after 48 hrs by MTT assay; format: functional, cell-based; settings: HepG2, 48 h
# Summary of the method: (§1)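 MTT assay: log-phase cells plated at 5 × 10³/well for 24 h, then exposed to a range of test concentrations for 48 h. MTT (5 mg/mL) added for 4 h, formazan dissolved in DMSO, absorbance read at 570 nm. IC50 is the concentration giving 50% growth inhibition, from dose-response curves; at least three independent experiments, mean ± SE.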
# A549 [2] = assay: Induction of apoptosis in human A549 cells assessed as early apoptotic cells at 4 nM after 24 hrs by Annexin V-FITC/propidium iodide staining based flow cytometry (reference value: 0.98%); format: functional
# MGC-803 = assay: Antiproliferative activity against human MGC803 cells after 48 hrs by MTT assay; format: functional, cell-based; settings: MGC-803, 48 h; summary of the method: as §1
# A549 [3] = assay: Induction of apoptosis in human A549 cells assessed as live cells at 2 nM after 48 hrs by Annexin V-FITC/propidium iodide staining based flow cytometry (reference value: 98.49%); format: functional
# [4] = Resistance factor, ratio of IC50 for human A549/CDDP cells to IC50 for human A549 cells; format: functional
# Summary of the method: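 MTT assay: log-phase cells were seeded at 5 × 10³/well for 24 h, then exposed to a concentration series for 48 h. MTT (5 mg/mL) was added for 4 h, formazan was dissolved in DMSO, and A570 was read. IC50 values came from dose–response curves of at least three independent experiments. Resistance factor = IC50 in the resistant line / IC50 in the parental sensitive line.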
# A549 [5] = assay: Induction of mitochondrial membrane disruption in human A549 cells assessed as cells with intact mitochondrial membrane at 2 nM after 48 hrs by JC1 staining based flow cytometry (reference value: 99.13%); format: functional
# MCF7 = assay: Antiproliferative activity against human MCF7 cells after 48 hrs by MTT assay; format: functional, cell-based; settings: MCF7, 48 h; summary of the method: as §1
# A549 [6] = assay: Induction of apoptosis in human A549 cells assessed as late apoptotic cells at 4 nM after 24 hrs by Annexin V-FITC/propidium iodide staining based flow cytometry (reference value: 0.08%); format: functional
structure (smiles),measurement,setting,value
C[Se]c1ccc(N(C)c2nc(C)nc3ccccc23)cc1,Activity,A549 [1],16.35%
same,IC50,HepG2,4 nM
same,Activity,A549 [2],26.51%
same,IC50,MGC-803,7 nM
same,Activity,A549 [3],49.81%
same,Ratio IC50,[4],4.09
same,Activity,A549 [5],83.86%
same,IC50,MCF7,10 nM
same,Activity,A549 [6],6.35%
